# Reference: the RNAGym collection of RNA variant scans (doi:10.1126/science.aae0568)
# This sample holds only a part of the variants without activity.
# B1: tRNA (parent)
# chain: GUUCCGUUGGCGUAAUGGUAACGCGUCUCCCUCCUAAGGAGAAGACUGCGGGUUCGAGUCCCGUACGGAACG
# Variants of: B1
# Assay: yeast fitness relative to wild type (ratio to wild type); higher = fitter; tRNA-Arg(CCU), competitive growth, 37 C, YPD
# In short: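 Genotype frequency changes were the basis for Darwinian fitness relative to wild type. The frequencies came from 100-nucleotide paired-end sequencing of gene amplicons from the start population and each end population of pooled yeast strains with tRNA-Arg(CCU) gene variants at the native locus. Competition ran in YPD at 37°C for 24 hours in six replicates, genotypes needed ≥ 100 starting reads, and estimates < 0.5 were set to 0.5.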
row,Variant,yeast fitness
1,G9A A36C C49A C55U A57G A69U,≤ 0.5
2,G9A A15G U16A G23C,≤ 0.5
3,U8G U28G C34A,≤ 0.5
4,U8G U35A U54A,0.548
5,G9A A14U C29G C34A C62U,≤ 0.5
6,U8G G38A,0.57
7,U8G G25C A36G G48A,≤ 0.5
8,U8G A14G A43C,≤ 0.5
9,U8G G12A A20G,≤ 0.5
10,U8G C29G C66A,≤ 0.5
11,U8C U19A A40C G44C G48C,≤ 0.5
12,U8G G18C A37G A40G G63C,0.506
13,U8G C34A,≤ 0.5
14,U8G G10C C11U A37G U59C,≤ 0.5
15,U8G C30U C31G G39A A45U G52A,0.567
16,U8C U19A C22G C24U C33G,≤ 0.5
17,U8C U32G U47C C55G,≤ 0.5
18,U8C G56A,1.06
19,U8C G56U,0.755
20,G9A A14C,0.591
21,G9A A14G,0.908

row,Variant,yeast fitness
1,U8G G9C A37U G50C,≤ 0.5
2,U8G C31U A37G U54A C55A,≤ 0.5
3,U8G C24G G41A C49U,≤ 0.5
4,U8G U35A A70C,0.524
5,G9A A40U G51C C66U G67U,≤ 0.5
6,G9A A20G G38A C62U,0.676
7,U8G A36U,0.515
8,U8C U16C U53G G56C C60A,≤ 0.5
9,U8G U32C C33G C61A C66U,≤ 0.5
10,U8G C11G U32A A70C,0.599
11,U8G A43C G52A,0.847
12,U8G G12A G44A,0.566
13,U8C U13A,0.809
14,U8C U13G,0.841
15,U8G A36C U53C A69G,≤ 0.5
16,U8G A20C C49G G50A G56C,≤ 0.5
17,U8G U32G G38A G56C,≤ 0.5
18,G9A A20G U64C,0.674
19,G9A A15G A42C C62U,≤ 0.5
20,U8G C46U C55A C66U,0.524
21,U8G G9U C30A C55U,≤ 0.5

row,Variant,yeast fitness
1,U8C G67U,0.862
2,U8C U59G,0.901
3,U8C U59A,0.721
4,U8G C27A C31A C33G,≤ 0.5
5,U8G C24G G41A C49G C60A C62G A70C,≤ 0.5
6,U8G C30G C31U G39A,0.507
7,U8G A20U C62A,0.624
8,U8G A42G,0.58
9,G9A A21U G39C,≤ 0.5
10,U8C U32C C46A C55A,0.625
11,U8C G44A U53C A70U,≤ 0.5
12,U8G C27U C62G,≤ 0.5
13,G9A A40C C66U,0.719
14,U8G C22G G25A G68A,≤ 0.5
15,U8C U16C C33U A43U C49G G50C C61U C66U,≤ 0.5
16,U8C U28A C46G C55A,0.731
17,U8C U16A U19A C22U,0.536
18,U8C G50A C66A,≤ 0.5
19,U8C U16G G41C,≤ 0.5
20,U8G C27U C31U C33A G67C,≤ 0.5
21,U8G U16A C34A A36C U64C C66A,≤ 0.5

row,Variant,yeast fitness
1,U8C G48C,0.843
2,G9A A36C A45C G63A,≤ 0.5
3,U8G A20C A43U G67A,≤ 0.5
4,U8G G10C A20G G63A,≤ 0.5
5,U8G A65C,0.733
6,U8G A70C,0.633
7,U8G C24G,0.537
8,U8G C24G C33U,≤ 0.5
9,U8C U26A C61A A65U,≤ 0.5
10,U8G C11G U32A G67C,≤ 0.5
11,U8C U13A G67U,0.626
12,U8G G38A G67A A69U,≤ 0.5
13,U8C G58C,0.919
14,U8C G58A,1.02
15,G9A A21U U28C G44A C55G,≤ 0.5
16,U8G G17A A20C C22G C29G C34G,0.549
17,U8G G17A C24G C66U,≤ 0.5
18,G9A A15G A20U U28C A69U,0.542
19,G9A A36G C66U,0.77
20,U8C U32C G48A,0.591
